# Experimental data reported in ChEMBL document CHEMBL1146516, “Isolation and characterization of polybrominated diphenyl ethers as inhibitors of microtubule assembly from the marine sponge Phyllospongia dendyi collected at Palau” (J Nat Prod, 2004).
# Active and inactive are the calls of the source. The calls are words filed in the database; no cut-off is given here.
# Columns and labels:
# Sus scrofa = organism: Sus scrofa; assay: Inhibition of pig brain microtubule assembly at 100 uM
# Procedure, shortened: (§1)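 Microtubule protein purified from fresh porcine brain by repeated polymerization/depolymerization cycles in 100 mM MES, 1 mM EGTA, 0.5 mM MgCl2, 1 mM GTP, 1 mM 2-mercaptoethanol, pH 6.5; 1.3 mg/mL protein; DMSO-dissolved sample (final DMSO <2%); assembly followed by turbidity at 400 nm, 37 °C.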
# Oocyte = assay: Inhibition of 1-methyladenine-stimulated meiotic maturation in Asterina pectinifera immature oocytes assessed as germinal vesicle breakdown at 100 uM after 60 mins; type: functional, cell-based; conditions: Patiria pectinifera
# Procedure, shortened: (§2)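 Immature oocytes from wild-caught Asterina pectinifera ovaries, 100 cells/mL; DMSO-dissolved sample added, held on ice 10 min, then 1-MeAde (1.25 µM, as added) added; incubated 20 °C for 60 min; germinal vesicle state scored under inverted microscope.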
# [1] = Inhibition of pig brain microtubule assembly; set-up: species or system Sus scrofa; procedure, shortened: as §1
# [2] = Inhibition of 1-methyladenine-stimulated meiotic maturation in Asterina pectinifera immature oocytes assessed as germinal vesicle breakdown after 60 mins; type: functional, cell-based, Patiria pectinifera; conditions: oocyte; procedure, shortened: as §2
Structure (SMILES),Activity (Sus scrofa),Activity (Oocyte),IC50 [1] [µM],IC50 [2] [µM]
COc1cc(Br)cc(Br)c1Oc1c(Br)ccc(Br)c1O,inactive,inactive,–,–
COc1c(Br)c(Br)c(Br)c(Br)c1Oc1cc(Br)cc(Br)c1O,inactive,inactive,–,–
COc1cc(Br)cc(Br)c1Oc1cc(Br)cc(Br)c1OC,inactive,inactive,–,–
Oc1c(Br)cc(Br)cc1Oc1ccc(Br)cc1Br,inactive,inactive,–,–
Oc1c(Br)cc(Br)cc1Oc1c(O)c(Br)c(Br)c(Br)c1Br,–,–,29.6,3.6
COc1cc(Br)c(Br)c(Br)c1Oc1cc(Br)cc(Br)c1OC,inactive,inactive,–,–
COc1cc(Br)cc(Br)c1Oc1cc(Br)cc(Br)c1O,inactive,inactive,–,–
Oc1cc(Br)c(Br)c(Br)c1Oc1c(Br)ccc(Br)c1O,–,–,20.9,4.2
COc1cc(Br)c(Br)c(Br)c1Oc1cc(Br)cc(Br)c1O,inactive,inactive,–,–
Oc1c(Br)cc(Br)cc1Oc1c(Br)cc(Br)c(Br)c1O,–,–,33.5,4.2
COc1c(Br)c(Br)cc(Br)c1Oc1cc(Br)cc(Br)c1O,inactive,inactive,–,–
